Tests used:
[1] = molecular target: Ribosomal protein S6 kinase alpha-1 (Homo sapiens) (UniProt Q15418); test: Percent residual activity, relative to control, of MAPKAP-K1a/Rsk1 at 1 uM concentration of inhibitor in presence of 50 uM ATP
How it was run: (§1)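 It is expressed as percent of activity in control incubations without inhibitor, as the mean of duplicate determinations. The protocol follows earlier published panel methods.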

[2] = molecular target: Mitogen-activated protein kinase 1 (Homo sapiens) (UniProt P28482); test: Percent residual activity, relative to control, of MAPK2/ERK2 at 1 uM concentration of inhibitor in presence of 50 uM ATP; how it was run: as §1
[3] = molecular target: Myosin light chain kinase, smooth muscle (Homo sapiens) (UniProt Q15746); test: Percent residual activity, relative to control, of smMLCK at 1uM concentration of inhibitor in presence of 50uM ATP
How it was run: (§2)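 Methods followed an earlier description. Activity is given as percent residual activity relative to control incubations with the inhibitor omitted. Values are means of duplicate determinations.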

[4] = molecular target: Tyrosine-protein kinase Lck (Homo sapiens) (UniProt P06239); test: Percent residual activity, relative to control, of Lck at 1uM concentration of inhibitor in presence of 50uM ATP; how it was run: as §1
[5] = molecular target: c-Jun N-terminal kinase, JNK (Homo sapiens) (UniProt P45983+P53779+P45984); test: Percent residual activity, relative to control, of JNK/SAPK1c at 1 uM concentration of inhibitor in presence of 20 uM ATP; assay type: protein assay; how it was run: as §1
[6] = molecular target: Lymphokine-activated killer T-cell-originated protein kinase (Homo sapiens) (UniProt Q96KB5); test: Percent residual activity, relative to control, of PBK at 1uM concentration of inhibitor in presence of 50uM ATP; how it was run: as §1
[7] = molecular target: RAC-beta serine/threonine-protein kinase (Homo sapiens) (UniProt P31751); test: Percent residual activity, relative to control, of PKB beta at 1uM concentration of inhibitor in presence of 50uM ATP; how it was run: as §1
[8] = species: Homo sapiens; test: Percent residual activity, relative to control, of CAMK-1 at 1 uM concentration of inhibitor in presence of 50 uM ATP; how it was run: as §1
[9] = molecular target: Serine/threonine-protein kinase PLK1 (Homo sapiens) (UniProt P53350); test: Percent residual activity, relative to control, of PLK1 at 1 uM concentration of inhibitor in presence of 5 uM ATP; how it was run: as §1
[10] = molecular target: Cyclin-dependent kinase 2/cyclin A (Homo sapiens) (UniProt P24941+P20248+P78396); test: Percent residual activity, relative to control, of CDK2 (with cyclin A) at 1 uM concentration of inhibitor in presence of 20 uM ATP; assay type: protein-complex assay; how it was run: as §1
[11] = molecular target: Serine/threonine-protein kinase pim-2 (Homo sapiens) (UniProt Q9P1W9); test: Percent residual activity, relative to control, of PIM2 at 1uM concentration of inhibitor in presence of 5uM ATP; how it was run: as §1
[12] = molecular target: Aurora kinase B (Homo sapiens) (UniProt Q96GD4); test: Percent residual activity, relative to control, of Aurora-B at 1 uM concentration of inhibitor in presence of 20 uM ATP; how it was run: as §1
[13] = molecular target: Proto-oncogene tyrosine-protein kinase Src (Homo sapiens) (UniProt P12931); test: Percent residual activity, relative to control, of Src at 1 uM concentration of inhibitor in presence of 50 uM ATP; how it was run: as §2
[14] = molecular target: Casein kinase I (Homo sapiens) (UniProt Q9HCP0+P78368+P48730+P49674+P48729); test: Percent residual activity, relative to control, of CK1 at 1 uM concentration of inhibitor in presence of 20 uM ATP; assay type: protein assay; how it was run: as §1
[15] = molecular target: Eukaryotic elongation factor 2 kinase (Homo sapiens) (UniProt O00418); test: Percent residual activity, relative to control, of EF2K at 1 uM concentration of inhibitor in presence of 5 uM ATP; how it was run: as §1
[16] = molecular target: Protein kinase C alpha type (Homo sapiens) (UniProt P17252); test: Percent residual activity, relative to control, of PKC alpha at 1uM concentration of inhibitor in presence of 20uM ATP; how it was run: as §1
[17] = molecular target: Serine/threonine-protein kinase Nek6 (Homo sapiens) (UniProt Q9HC98); test: Percent residual activity, relative to control, of NEK6 at 1 uM concentration of inhibitor in presence of 50 uM ATP; how it was run: as §1
[18] = molecular target: MAP kinase-interacting serine/threonine-protein kinase 2 (Homo sapiens) (UniProt Q9HBH9); test: Percent residual activity, relative to control, of MNK2 at 1 uM concentration of inhibitor in presence of 50 uM ATP; how it was run: as §1
[19] = molecular target: Mitogen-activated protein kinase 10 (Homo sapiens) (UniProt P53779); test: Percent residual activity, relative to control, of JNK3 at 1uM concentration of inhibitor in presence of 50uM ATP; how it was run: as §1
[20] = molecular target: Serine/threonine-protein kinase Chk1 (Homo sapiens) (UniProt O14757); test: Percent residual activity, relative to control, of CHK1 at 1 uM concentration of inhibitor in presence of 20 uM ATP; how it was run: as §1
[21] = molecular target: Inhibitor of nuclear factor kappa-B kinase subunit beta (Homo sapiens) (UniProt O14920); test: Percent residual activity, relative to control, of IKK beta at 1 uM concentration of inhibitor in presence of 5 uM ATP
How it was run: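 Kinase panel assay run at an ATP concentration close to the kinase's Km. Inhibitor tested at 1 µM. Activity expressed as percent residual relative to control incubations without inhibitor, as the mean of duplicate determinations.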

[22] = molecular target: Glycogen synthase kinase-3 beta (Homo sapiens) (UniProt P49841); test: Percent residual activity, relative to control, of GSK3 beta at 1uM concentration of inhibitor in presence of 5uM ATP; how it was run: as §1
[23] = molecular target: cAMP-dependent protein kinase catalytic subunit alpha (Homo sapiens, UniProt P17612); test: Inhibitory potency towards human cAPK C alpha in the presence of 100 uM ATP and 30 uM TAMRA-kemptide
How it was run: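 cAPK catalytic subunit (about 1 nM) incubated at 30 °C with inhibitor at various concentrations in 50 mM Hepes pH 7.5, 10 mM Mg acetate, 0.2 mg/mL BSA, 30 µM TAMRA-kemptide; reaction started with 100 µM ATP. Stopped at fixed times by 20-fold dilution in 75 mM phosphoric acid, then normal-phase TLC with fluorescence imaging (532 nm excitation). IC50 determined.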

[24] = molecular target: 3-phosphoinositide-dependent protein kinase 1 (Homo sapiens) (UniProt O15530); test: Percent residual activity, relative to control, of PDK1 at 1 uM concentration of inhibitor in presence of 20 uM ATP; how it was run: as §1
[25] = molecular target: Serine/threonine-protein kinase N2 (Homo sapiens) (UniProt Q16513); test: Percent residual activity, relative to control, of PRK2 at 1 uM concentration of inhibitor in presence of 5 uM ATP; how it was run: as §1
Serine/threonine-protein kinase N2 (Homo sapiens), sequence (Q16513 whole entry, looked up): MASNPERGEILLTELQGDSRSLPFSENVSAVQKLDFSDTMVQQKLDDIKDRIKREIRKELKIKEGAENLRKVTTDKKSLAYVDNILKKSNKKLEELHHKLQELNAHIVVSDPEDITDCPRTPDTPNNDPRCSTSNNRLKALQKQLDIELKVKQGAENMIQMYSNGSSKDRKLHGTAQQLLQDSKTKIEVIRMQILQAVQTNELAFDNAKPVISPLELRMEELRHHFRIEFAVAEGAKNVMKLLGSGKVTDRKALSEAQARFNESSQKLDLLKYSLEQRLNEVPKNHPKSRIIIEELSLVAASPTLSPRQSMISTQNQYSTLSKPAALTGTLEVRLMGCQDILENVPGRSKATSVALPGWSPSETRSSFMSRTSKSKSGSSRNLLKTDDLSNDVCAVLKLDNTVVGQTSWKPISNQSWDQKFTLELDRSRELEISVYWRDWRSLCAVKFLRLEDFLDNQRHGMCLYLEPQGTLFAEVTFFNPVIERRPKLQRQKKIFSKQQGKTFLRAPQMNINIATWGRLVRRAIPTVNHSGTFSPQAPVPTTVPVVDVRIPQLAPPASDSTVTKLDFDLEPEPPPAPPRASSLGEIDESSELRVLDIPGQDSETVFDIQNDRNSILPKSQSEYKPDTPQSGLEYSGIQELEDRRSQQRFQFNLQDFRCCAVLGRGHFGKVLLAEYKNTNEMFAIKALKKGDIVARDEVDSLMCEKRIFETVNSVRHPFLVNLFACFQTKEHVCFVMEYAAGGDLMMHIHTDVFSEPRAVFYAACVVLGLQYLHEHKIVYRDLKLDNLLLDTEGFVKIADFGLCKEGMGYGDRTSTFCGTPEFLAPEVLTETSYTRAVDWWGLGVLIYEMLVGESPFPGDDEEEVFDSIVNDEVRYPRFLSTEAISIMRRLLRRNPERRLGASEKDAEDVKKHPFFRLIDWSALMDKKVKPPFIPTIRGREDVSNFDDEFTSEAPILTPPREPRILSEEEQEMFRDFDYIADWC

MAP kinase-interacting serine/threonine-protein kinase 2 (Homo sapiens), sequence (Q9HBH9 whole entry, looked up): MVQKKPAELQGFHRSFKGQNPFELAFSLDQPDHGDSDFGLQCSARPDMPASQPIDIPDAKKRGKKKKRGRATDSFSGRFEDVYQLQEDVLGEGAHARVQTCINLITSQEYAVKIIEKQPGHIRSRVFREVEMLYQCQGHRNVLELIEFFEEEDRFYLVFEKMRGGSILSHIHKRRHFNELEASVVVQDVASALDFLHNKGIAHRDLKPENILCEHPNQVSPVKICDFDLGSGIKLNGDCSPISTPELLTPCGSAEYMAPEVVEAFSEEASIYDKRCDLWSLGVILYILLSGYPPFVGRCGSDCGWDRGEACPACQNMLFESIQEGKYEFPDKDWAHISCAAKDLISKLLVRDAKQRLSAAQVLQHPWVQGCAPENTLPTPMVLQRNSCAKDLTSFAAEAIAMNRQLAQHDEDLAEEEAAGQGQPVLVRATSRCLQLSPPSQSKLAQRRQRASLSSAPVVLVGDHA
Eukaryotic elongation factor 2 kinase (Homo sapiens), sequence (O00418 whole entry): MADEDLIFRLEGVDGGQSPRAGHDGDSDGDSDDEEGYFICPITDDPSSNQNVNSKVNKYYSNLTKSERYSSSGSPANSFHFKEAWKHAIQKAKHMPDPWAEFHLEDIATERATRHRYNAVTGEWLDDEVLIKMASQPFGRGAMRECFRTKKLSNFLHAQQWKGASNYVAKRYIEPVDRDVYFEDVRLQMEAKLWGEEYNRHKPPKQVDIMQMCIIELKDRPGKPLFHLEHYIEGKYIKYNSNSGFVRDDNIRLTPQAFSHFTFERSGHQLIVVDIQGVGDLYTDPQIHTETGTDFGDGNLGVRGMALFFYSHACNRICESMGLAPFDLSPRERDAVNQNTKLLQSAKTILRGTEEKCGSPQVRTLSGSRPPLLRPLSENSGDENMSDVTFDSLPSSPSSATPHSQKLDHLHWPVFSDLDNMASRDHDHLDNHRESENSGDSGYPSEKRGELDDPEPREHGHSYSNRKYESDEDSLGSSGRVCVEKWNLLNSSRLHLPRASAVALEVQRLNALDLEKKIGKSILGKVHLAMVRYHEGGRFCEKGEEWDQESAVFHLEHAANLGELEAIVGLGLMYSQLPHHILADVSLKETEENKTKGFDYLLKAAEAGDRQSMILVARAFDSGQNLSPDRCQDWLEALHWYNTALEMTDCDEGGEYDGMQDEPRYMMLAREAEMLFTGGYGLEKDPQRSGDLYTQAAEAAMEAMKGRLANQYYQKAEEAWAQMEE
Tyrosine-protein kinase Lck (Homo sapiens), sequence (P06239 2-509 limits assumed): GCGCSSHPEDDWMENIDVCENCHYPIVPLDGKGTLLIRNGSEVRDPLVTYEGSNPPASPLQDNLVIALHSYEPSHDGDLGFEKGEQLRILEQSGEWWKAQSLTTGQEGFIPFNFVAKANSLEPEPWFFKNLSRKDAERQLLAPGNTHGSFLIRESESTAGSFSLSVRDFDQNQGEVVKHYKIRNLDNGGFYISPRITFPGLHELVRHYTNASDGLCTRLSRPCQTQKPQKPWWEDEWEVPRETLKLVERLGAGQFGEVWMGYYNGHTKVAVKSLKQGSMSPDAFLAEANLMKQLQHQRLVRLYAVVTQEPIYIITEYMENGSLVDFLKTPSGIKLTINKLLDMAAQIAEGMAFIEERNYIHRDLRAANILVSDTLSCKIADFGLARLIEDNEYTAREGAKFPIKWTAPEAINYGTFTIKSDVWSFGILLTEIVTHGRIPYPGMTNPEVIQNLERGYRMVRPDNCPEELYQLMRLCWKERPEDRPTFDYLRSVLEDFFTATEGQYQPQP
3-phosphoinositide-dependent protein kinase 1 (Homo sapiens), sequence (O15530 whole entry): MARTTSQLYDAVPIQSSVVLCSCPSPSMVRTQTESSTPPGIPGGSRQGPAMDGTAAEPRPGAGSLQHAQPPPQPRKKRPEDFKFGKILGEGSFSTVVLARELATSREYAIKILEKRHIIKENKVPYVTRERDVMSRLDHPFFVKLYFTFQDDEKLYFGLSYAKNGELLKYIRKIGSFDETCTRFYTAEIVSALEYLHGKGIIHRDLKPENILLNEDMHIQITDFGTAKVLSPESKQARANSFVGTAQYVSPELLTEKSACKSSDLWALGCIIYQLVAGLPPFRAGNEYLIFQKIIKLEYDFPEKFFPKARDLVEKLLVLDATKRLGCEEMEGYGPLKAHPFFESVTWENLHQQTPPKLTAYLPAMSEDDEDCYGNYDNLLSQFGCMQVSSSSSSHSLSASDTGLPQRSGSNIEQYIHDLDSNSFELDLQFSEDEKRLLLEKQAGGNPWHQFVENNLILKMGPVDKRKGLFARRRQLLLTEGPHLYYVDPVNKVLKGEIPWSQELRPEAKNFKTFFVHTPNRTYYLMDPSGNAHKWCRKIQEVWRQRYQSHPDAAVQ
Proto-oncogene tyrosine-protein kinase Src (Homo sapiens), sequence (P12931 2-536 limits assumed): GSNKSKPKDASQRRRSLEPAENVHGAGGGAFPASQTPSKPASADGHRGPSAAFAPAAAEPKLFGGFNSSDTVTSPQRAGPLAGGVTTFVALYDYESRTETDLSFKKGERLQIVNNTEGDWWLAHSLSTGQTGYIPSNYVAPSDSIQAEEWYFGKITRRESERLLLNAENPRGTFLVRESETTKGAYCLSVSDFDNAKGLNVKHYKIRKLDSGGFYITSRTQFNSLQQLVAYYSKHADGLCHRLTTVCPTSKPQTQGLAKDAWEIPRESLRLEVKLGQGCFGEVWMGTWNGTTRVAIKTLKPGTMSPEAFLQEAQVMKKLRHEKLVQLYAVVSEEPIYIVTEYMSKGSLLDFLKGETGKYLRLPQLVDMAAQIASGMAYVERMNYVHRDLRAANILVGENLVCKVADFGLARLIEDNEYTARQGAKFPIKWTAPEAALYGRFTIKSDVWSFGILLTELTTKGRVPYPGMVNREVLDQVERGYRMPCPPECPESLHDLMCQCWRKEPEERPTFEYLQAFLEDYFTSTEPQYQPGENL
Serine/threonine-protein kinase Nek6 (Homo sapiens), sequence (Q9HC98 whole entry): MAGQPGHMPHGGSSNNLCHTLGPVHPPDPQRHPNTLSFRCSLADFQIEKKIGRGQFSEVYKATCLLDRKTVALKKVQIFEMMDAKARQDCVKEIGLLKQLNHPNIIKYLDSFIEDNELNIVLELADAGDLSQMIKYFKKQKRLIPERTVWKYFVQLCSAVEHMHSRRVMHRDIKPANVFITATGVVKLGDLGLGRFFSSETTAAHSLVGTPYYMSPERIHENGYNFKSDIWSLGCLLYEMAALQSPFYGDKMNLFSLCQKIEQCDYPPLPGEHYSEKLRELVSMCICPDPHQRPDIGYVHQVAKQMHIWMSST
Lymphokine-activated killer T-cell-originated protein kinase (Homo sapiens), sequence (Q96KB5 whole entry): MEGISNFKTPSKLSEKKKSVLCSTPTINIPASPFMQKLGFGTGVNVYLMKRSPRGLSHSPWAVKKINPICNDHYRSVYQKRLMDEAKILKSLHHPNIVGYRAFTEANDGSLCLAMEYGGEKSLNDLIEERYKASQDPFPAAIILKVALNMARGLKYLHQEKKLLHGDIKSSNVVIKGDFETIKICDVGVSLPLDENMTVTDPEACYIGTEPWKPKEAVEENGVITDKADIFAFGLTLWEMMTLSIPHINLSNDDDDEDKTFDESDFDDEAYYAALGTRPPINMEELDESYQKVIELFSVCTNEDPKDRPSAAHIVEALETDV
Serine/threonine-protein kinase pim-2 (Homo sapiens), sequence (Q9P1W9 whole entry, looked up): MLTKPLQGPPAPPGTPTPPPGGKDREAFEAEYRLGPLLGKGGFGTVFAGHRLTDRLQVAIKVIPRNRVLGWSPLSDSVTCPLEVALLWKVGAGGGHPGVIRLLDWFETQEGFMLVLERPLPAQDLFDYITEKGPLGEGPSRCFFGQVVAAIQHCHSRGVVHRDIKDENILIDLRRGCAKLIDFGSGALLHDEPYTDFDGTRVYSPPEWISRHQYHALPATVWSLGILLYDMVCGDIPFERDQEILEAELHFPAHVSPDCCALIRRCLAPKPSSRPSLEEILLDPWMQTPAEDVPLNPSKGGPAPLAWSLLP

**Q.** How did the Activity [1] turn out when `N=C(N)NCCC[C@@H](NC(=O)[C@@H](CCCNC(=N)N)NC(=O)[C@@H](CCCNC(=N)N)NC(=O)[C@@H](CCCNC(=N)N)NC(=O)[C@@H](CCCNC(=N)N)NC(=O)[C@@H](CCCNC(=N)N)NC(=O)CCCCCNC(=O)[C@H]1O[C@@H](n2cnc3c(N)ncnc32)[C@H](O)[C@@H]1O)C(N)=O` was run?
**A.** The Activity was 28%.

**Q.** And the Activity [2]?
**A.** The Activity was 100%.

**Q.** What about the Activity [3] of the same molecule?
**A.** Its Activity is 72%.

**Q.** What about the Activity [4] of the same molecule?
**A.** The Activity was 70%.

**Q.** And the Activity [5]?
**A.** Its Activity is 70%.

**Q.** And the Activity [6]?
**A.** The Activity was 88%.

**Q.** What about the Activity [7] of the same molecule?
**A.** Its Activity is 3%.

**Q.** What about the Activity [8] of the same molecule?
**A.** The Activity was 15%.

**Q.** And the Activity [9]?
**A.** Its Activity is 81%.

**Q.** And the Activity [10]?
**A.** Its Activity is 88%.

**Q.** What about the Activity [11] of the same molecule?
**A.** Its Activity is 38%.

**Q.** And the Activity [12]?
**A.** Its Activity is 103%.

**Q.** What about the Activity [13] of the same molecule?
**A.** The Activity was 84%.

**Q.** What about the Activity [14] of the same molecule?
**A.** The Activity was 106%.

**Q.** What about the Activity [15] of the same molecule?
**A.** Its Activity is 92%.

**Q.** What about the Activity [16] of the same molecule?
**A.** The Activity was 31%.

**Q.** And the Activity [17]?
**A.** The Activity was 94%.

**Q.** And the Activity [18]?
**A.** Its Activity is 99%.

**Q.** And the Activity [19]?
**A.** Its Activity is 91%.

**Q.** And the Activity [20]?
**A.** Its Activity is 16%.

**Q.** And the Activity [21]?
**A.** The Activity was 94%.

**Q.** What about the Activity [22] of the same molecule?
**A.** Its Activity is 56%.

**Q.** What about the IC50 [23] of the same molecule?
**A.** The IC50 was 0.109 µM.

**Q.** And the Activity [24]?
**A.** The Activity was 62%.

**Q.** What about the Activity [25] of the same molecule?
**A.** The Activity was 2%.
